Data published in paper PMC10796979 (The Journal of Biological Chemistry, 2023).

Assays:
[1] = system: 3T3-L1 adipocytes; test: Lipolysis; type: cell-based; settings: 30 min or 3 h incubation
Summary of the method: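 3T3-L1 cells differentiated with insulin-containing medium and used 8–9 days after induction. Serum-starved in KRH buffer, then given ISO 50 nM plus test compound (10 nM to 1 μM) for 30 min or 3 h. Medium heat-inactivated at 60 °C for 20 min, then glycerol measured colorimetrically at 540 nm. Glycerol normalised to Bradford protein and expressed as fold over control in the same experiment. One-way ANOVA with Tukey.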

[2] = biological target: T1, C3aR1 (Homo sapiens, UniProt Q16581); test: Gi/o-mediated cAMP inhibition Glosensor assay; type: cell-based
T1 sequence (Q16581 1-482): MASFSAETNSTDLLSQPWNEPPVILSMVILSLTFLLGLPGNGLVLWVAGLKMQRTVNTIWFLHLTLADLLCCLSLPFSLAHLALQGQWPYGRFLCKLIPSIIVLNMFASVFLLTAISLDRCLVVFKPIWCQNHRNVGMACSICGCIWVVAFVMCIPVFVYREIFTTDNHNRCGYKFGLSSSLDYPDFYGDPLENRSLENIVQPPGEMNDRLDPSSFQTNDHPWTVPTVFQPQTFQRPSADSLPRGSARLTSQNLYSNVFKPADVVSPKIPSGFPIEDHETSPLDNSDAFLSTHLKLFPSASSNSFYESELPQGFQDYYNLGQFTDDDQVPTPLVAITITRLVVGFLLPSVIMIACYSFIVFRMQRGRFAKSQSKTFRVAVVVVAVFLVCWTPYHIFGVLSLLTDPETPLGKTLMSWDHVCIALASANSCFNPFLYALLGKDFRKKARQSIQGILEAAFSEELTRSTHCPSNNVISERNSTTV

[3] = system: 3T3-L1 cells; test: Fluo-4 calcium influx assay in 3T3-L1 cells; type: cell-based
Summary of the method: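 3T3-L1 cells plated at 60% confluency on collagen-coated chamber slides. Next day, medium replaced with HBSS and cells loaded with 2.5 μM Fluo-4 AM for 30 min. Single cells imaged every second for 3 min, with treatment added at 30 s; UTP served as positive control. AUC over the first 60 s taken after background removal, with each cell normalised to its basal intensity. Values were normalised to control and rescaled to 0–1.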

[4] = biological target: T1, C3aR1; test: C3aR1 β-arrestin1 recruitment BRET assay; type: cell-based
Summary of the method: (§1)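 HEK293T co-transfected 1:3:15 with C-terminal Rluc8-tagged C3aR1, GRK2 and N-terminal Venus-β-arrestin1 or Venus-β-arrestin2, then plated overnight in DMEM with 1% dialyzed FBS. Cells washed, then test compound (3×) added in HBSS/HEPES buffer, pH 7.4. Coelenterazine h (5 μM final) added 15 min before reading at 485/530 nm, at time points up to 60 min, 37 °C. Net BRET was Venus/Rluc8 corrected against wells lacking Venus-arrestin, plotted against concentration.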

[5] = biological target: T1, C3aR1; test: C3aR1 β-arrestin2 recruitment BRET assay; type: cell-based
Summary of the method: as §1

[6] = biological target: T1, C3aR1; test: C3aR1 G protein dissociation BRET assay; type: cell-based
Summary of the method: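 HEK293T co-transfected 1:1:1:1 with Gα-Rluc8, Gβ1, GFP2-Gγ and C3aR1, repeated for each Gα subtype (i, o, z, s, olf, q, 11–15). Cells plated overnight in DMEM with 1% dialyzed FBS. Test compound (3×) added in duplicate in HBSS/20 mM HEPES/0.1% BSA/0.01% ascorbic acid, pH 7.4, for 60 min at 37 °C. Coelenterazine 400a (5 μM final) added for 15 min; read at 400/515 nm. GFP2/Rluc8 ratio fitted by log(agonist)-response; three independent experiments, mean and SEM.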

[7] = biological target: T1, C3aR1; test: ELISA surface expression; type: cell-based
[8] = biological target: T2, Complement C3a receptor 1 (C3aR1) fused to Rluc8 on the C-terminus (UniProt Q16581)
T2 sequence: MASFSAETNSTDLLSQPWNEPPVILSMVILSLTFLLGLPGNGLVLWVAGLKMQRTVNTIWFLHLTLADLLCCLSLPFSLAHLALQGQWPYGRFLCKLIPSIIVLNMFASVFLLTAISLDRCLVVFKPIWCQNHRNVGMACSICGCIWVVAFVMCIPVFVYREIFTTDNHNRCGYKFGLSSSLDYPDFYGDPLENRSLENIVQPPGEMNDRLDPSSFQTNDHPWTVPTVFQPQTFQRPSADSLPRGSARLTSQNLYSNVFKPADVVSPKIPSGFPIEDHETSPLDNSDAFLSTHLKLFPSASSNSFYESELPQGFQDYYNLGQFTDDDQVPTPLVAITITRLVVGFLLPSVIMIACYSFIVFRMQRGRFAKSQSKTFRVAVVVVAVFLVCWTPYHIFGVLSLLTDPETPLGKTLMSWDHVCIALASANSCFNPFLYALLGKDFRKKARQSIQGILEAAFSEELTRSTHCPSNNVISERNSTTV

Molecule	potentiation of adrenergic (ISO)-induced lipolysis [1]	activity in FSK-induced Gi/o-mediated cAMP inhibition [2]	induction of calcium influx by the compound alone [3]	β-arrestin1 recruitment potency compared to C3a63-77 [4]	β-arrestin2 recruitment potency compared to C3a63-77 [5]	fold more potent to cause G protein dissociation compared to C3a63-77 ([6]; Gi/o/z subtypes)	G protein dissociation activity across Gi/o/z subtypes ([6]; all tested Gi/o/z subtypes)	G protein dissociation at Gs, Gq or G12/13 subtypes ([6]; full screen panel of Gα proteins)	β-arr2-dependent C3aR1 internalization compared to C3a63-77 [7]	recruitment of Venus-β-arrestin1 to C3aR1-Rluc8 by BRET, EC50 of the agonist [8]	recruitment of Venus-β-arrestin2 to C3aR1-Rluc8 by BRET, EC50 of the agonist [8]
NC(N)=NCCC[C@H](NC(=O)COCC(c1ccccc1)c1ccccc1)C(=O)O [SB290157]	did not potentiate	shows agonist activity	does not induce calcium influx	more potent than C3a63-77	more potent than C3a63-77	~10 fold	robust C3aR1 G protein dissociation agonist activity	no activity	more potent and efficacious		
TLQPPASSRRRHFHHALPPAR [mouse TLQP-21]										191 nM	542 nM
TLQPPSALRRRHYHHALPPSR [human TLQP-21]											3180 nM
